From article PMC10653054 (ACS Omega, 2023)

Experiments:
[1] = tested on: caspase-3, cleaved-caspase-3, pro-caspase-3 in Panc-1 cells; assay: Western blot analysis of caspase-3 proteins; assay type: cell-based, human; details: Panc-1, IC50 concentration, 48 h
Outline: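 Panc-1 cells were exposed to test compound and harvested after 48 h. Lysates were prepared in lysis buffer, and protein was quantified by Bradford assay. Proteins were separated on 15% SDS-PAGE, transferred to PVDF and probed with primary and secondary antibodies. β-actin was the loading control. Bands were detected by chemiluminescence and imaged.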

[2] = tested on: normal human dermal fibroblast (HDF) cells; assay: MTT cytotoxicity assay, normal HDF cells; assay type: cell-based; details: 48 h, read-out: In vitro antiproliferative effects (IC50) HDF
Outline: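 Cells came from the National Cell Bank of Iran and were grown in RPMI-1640 or DMEM with 10% FBS at 37 °C, 5% CO2 and 100% humidity. Test compounds in 0.1% DMSO (n = 3) were incubated 48 h, then MTT for 3 h, with formazan OD read at 570 nm. Controls were 0.1% DMSO (negative) and etoposide (positive). IC50 came from dose–response curves, mean ± SE of at least three independent experiments.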

Panc-1 cells [3] = assay: Cell cycle analysis by PI staining flow cytometry; assay type: cell-based, human; details: Panc-1, IC50 concentration, 48 h; control 1.82%
Panc-1 cells [4] = assay: Annexin V-FITC/PI dual staining flow cytometry apoptosis assay; assay type: cell-based, human; details: Panc-1, treated at IC50 concentration, 48 h
Outline: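 Panc-1 cells were seeded, held overnight at 37 °C under 5% CO2, then exposed to test compound for 48 h. Untreated cells were the negative control. Cells were trypsinized, washed twice in PBS, pelleted at 1200 rpm and resuspended in binding buffer. Labelled annexin V and propidium iodide were added, and cells were incubated 15 min at room temperature in the dark. Flow cytometry followed.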

`O=c1[nH]nc(O)c2c(-c3cccc([N+](=O)[O-])c3)c3n(c12)CCn1cccc1-3` [7m, 11-Hydroxy-12-(3-nitrophenyl)-5,6-dihydropyrrolo[2″,1″:3′,4′]pyrazino[1′,2′:1,5] pyrrolo[2,3-d]pyridazin-8(9H)-one] was tested, and the caspase-3 protein level [1] was “downregulation”, the pro-caspase-3 protein level [1] was “remained unchanged” and the IC50 [2] was over 100 µM. For the same molecule, the “proportion of cells in the sub-G1 phase” value (Panc-1 cells [3]) was 5.47%, the “necrosis (Q1)” value (Panc-1 cells [4]; control 0.586) was 0.851% and the “early apoptosis (Q3)” value (Panc-1 cells [4]; control 4.12) was 5.56%. The “late apoptosis (Q2)” value (Panc-1 cells [4]; control 4.12) was 5.45%, the “live cells (Q4)” value (Panc-1 cells [4]; control 91.2) was 88.1% and the “cell apoptosis (total apoptotic cells)” value (Panc-1 cells [4]; untreated cells 8.24%) was 11.01%.
